Bioassay records: PubChem BioAssay, several laboratories
SR-BI DiI inh: inhibitors of SR-BI mediated HDL lipid uptake, primary screen, ldlA[mSR-BI] cells, fluorescence, single point | 0.96% of 320,000 active | inhibition, % at 12.5 µM | Scavenger receptor class B member 1 (Mus musculus), Q61009 | ldlA[mSR-BI] CHO cells, DiI-HDL uptake fluorescence, 3 h;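 active means mean replicate inhibition of at least 70% and a set share of replicates each scoring 70 or more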
Target sequence (Q61009 whole entry, looked up): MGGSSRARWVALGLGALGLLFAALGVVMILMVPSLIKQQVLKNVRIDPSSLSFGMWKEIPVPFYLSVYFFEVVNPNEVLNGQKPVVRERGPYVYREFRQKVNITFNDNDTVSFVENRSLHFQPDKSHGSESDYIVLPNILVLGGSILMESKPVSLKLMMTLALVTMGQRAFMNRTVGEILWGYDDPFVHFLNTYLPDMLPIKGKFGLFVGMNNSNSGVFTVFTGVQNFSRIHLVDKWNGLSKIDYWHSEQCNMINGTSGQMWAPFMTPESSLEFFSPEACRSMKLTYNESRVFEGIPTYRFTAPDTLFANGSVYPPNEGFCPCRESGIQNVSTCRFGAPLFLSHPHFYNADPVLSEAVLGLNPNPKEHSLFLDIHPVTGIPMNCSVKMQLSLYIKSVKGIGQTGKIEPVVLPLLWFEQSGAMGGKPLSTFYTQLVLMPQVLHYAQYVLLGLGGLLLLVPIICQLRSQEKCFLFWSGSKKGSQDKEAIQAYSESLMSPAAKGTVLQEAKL
SMARCA2 activ: SMARCA2 (BRM) function activators, primary screen, cell-based, luminescence, high throughput | activation, % at 9.1 µM | MG213 cells, MMTV-luciferase reporter, dexamethasone, overnight | AID 652017, 2013 | 1% of 370,000 active; in the data active means activation above about 7.8%
TAG inh: inhibitors of triacylglycerol accumulation, primary screen, cell-based, uHTS, fluorescence, H9c2. 0.66% of 230,000 active. inhibition, % at 12.5 µM. H9c2 cells, Nile Red lipid (TAG) fluorescence; cells loaded with 200 µM oleic acid. AID 651582, 2012;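 active means pattern-corrected inhibition of lipid staining of at least 50% with the nuclear-stain viability signal not falling by more than 50%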
SR-BI DiI-HDL act: activators of SR-BI mediated DiI-HDL uptake, primary screen, ldlA[mSR-BI] CHO cells, DiI fluorescence; 3 h; 100 = double the neutral-control signal; activation, % at 12.5 µM; 0.096% of 320,000 active; AID 504775, 2011;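 active means mean replicate activation of at least 60% and every replicate at or above 60%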
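Assay system: LDL receptor-deficient CHO ldlA cells overexpressing murine SR-BI / Medium: BSA-supplemented, HEPES-buffered Ham's F12, pH 7.4 / Probe or stimulus: DiI-labelled HDL at 10 µg/mL final / Timing: compound with DiI-HDL co-incubation, 3 h at 37 °C / Technique: bottom-read cell fluorescence after medium removal, ex 550/em 595 nm / Measure: HDL uptake via cellular fluorescence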
Vif inh: HIV Vif self-association inhibitors, primary screen, imaging, HEK293T, single point; HEK293T cells, Vif self-association by quenched fluorescence, 24 h; inhibition, % at 7.49 µM; 0.35% of 340,000 active; AID 602346, 2012; in the data active means inhibition above about 50%, passing the limit was not always enough
SMARCA2 conf: SMARCA2 (BRM) function activators, confirmation, cell-based, luminescence, triplicate | activation, % at 9.1 µM | 30% of 3,500 active | AID 652260, 2013 | MG213 cells, MMTV-luciferase with dexamethasone, overnight; MG213 cells expressing E1A, Rb sequestered; DMSO wells 0%, reference activator 100% | shares compounds with SMARCA2 activ;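 active means activation above its plate's cutoff, the mean activation of tested wells plus 3 SD, cut at about 7.9% in these data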
GAL4-VP16 Luc: GAL4-VP16 luciferase reporter activation, counter-screen for SMARCA2 (BRM) activator project, cell-based, pG5luc, luminescence, high throughput; shares compounds with SMARCA2 activ; HEK293 GAL4-VP16 pG5luc reporter; scaled: DMSO wells 0%, SAHA wells 100%; activation, % at 9.1 µM; 41% of 3,500 active; AID 686939, 2013;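 active means activation above the solvent-only control well mean plus 3 SD, averaged across control plates, cut at about 5.2% in these data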
Large screens that a line does not name were inactive (follow-up assays come after a bar, where shown). Rows were chosen to be rich in hits. Some 2.5% of all compounds tested hit in one or more screens of this group.

Cc1sc2nc3c4ccccc4c(NCc4ccco4)nn3c(=O)c2c1C	SMARCA2 activ 13 (no result: TAG inh) | SMARCA2 conf 43 | GAL4-VP16 Luc 19
COc1cc(/C=C/C(=O)OCC(=O)c2c(N)n(C)c(=O)n(C)c2=O)ccc1O	none (no result: TAG inh)
O=C(Nc1cc(Br)ccc1O)c1cc(-c2ccccc2)on1	none (no result: TAG inh)
O=C1Cc2c([nH]c3ccc(Br)cc23)-c2ccccc2N1	SMARCA2 activ 9.2 | SMARCA2 conf 19 | GAL4-VP16 Luc inactive
COc1ccc(OC)c2nc3c(C(=O)NCCN(C)C)cccc3nc12	SMARCA2 activ 20.9 | SMARCA2 conf 51.6 | GAL4-VP16 Luc inactive
COc1ccc2nc3ccccc3[n+]([O-])c2c1	SMARCA2 activ 8.4 | SMARCA2 conf inactive | GAL4-VP16 Luc 6.2
O=S(=O)(c1ccc(F)cc1)N1CCC(c2nc3ccccc3o2)CC1	none (no result: SR-BI DiI inh, TAG inh, SR-BI DiI-HDL act, Vif inh)
O=C(O)c1ccc2nc(-c3ccccc3)c(-c3ccccc3)nc2c1	SMARCA2 activ 10 (no result: TAG inh) | SMARCA2 conf inactive | GAL4-VP16 Luc inactive
CCOc1cc(C=NN2CCN(Cc3ccc(C)cc3)CC2)ccc1O	none (no result: SR-BI DiI inh, TAG inh, SR-BI DiI-HDL act, Vif inh)
COc1ccc(NC(=S)NCCc2ccccc2)c(C)c1	none
Cc1ccc(NNC(=O)c2c(C)noc2C)cc1Cl	SMARCA2 activ 12 | SMARCA2 conf inactive | GAL4-VP16 Luc inactive
Cc1ccc(-n2c(=O)cc(N3CC(C)CC(C)C3)[nH]c2=O)cc1 (stereo not given)	none (no result: TAG inh)
CNC(=O)c1ccsc1NC(=O)c1sc2ccccc2c1Cl	SMARCA2 activ 11 | SMARCA2 conf 12 | GAL4-VP16 Luc 7.5
O=C(C=Cc1cccc(Cl)c1)c1ccccc1	SMARCA2 activ 10 | SMARCA2 conf inactive | GAL4-VP16 Luc inactive
COC(=O)[C@]12C[C@H](CC(=O)NCCCN3CCCC3=O)C(=O)N(Cc3ccc4c(c3)OCO4)C1=C[C@H](C(C)C)O[C@@H]2C1CC1	none (no result: SR-BI DiI inh, TAG inh, SR-BI DiI-HDL act, Vif inh)
CCn1c(=O)cc(SCC(=O)Nc2ccc(C)cn2)c2ccccc21	SMARCA2 activ 9.2 (no result: TAG inh) | SMARCA2 conf 15 | GAL4-VP16 Luc inactive
COc1ccccc1C(=O)Nc1ccc2c(c1)nc1n2CCSC1	SMARCA2 activ 8.9 (no result: TAG inh) | SMARCA2 conf 15 | GAL4-VP16 Luc 5.6
CCOC(=O)Cc1nn(Cc2nc(-c3ccc(C#N)cc3)cs2)c(=O)c2ccccc12	none
Cc1cc(NC(=O)c2ccco2)ccc1NC(=O)c1ccco1	SMARCA2 activ 9.7 (no result: TAG inh) | SMARCA2 conf inactive | GAL4-VP16 Luc inactive
N=c1c2c(-c3ccccc3)c(-c3ccccc3)n(Cc3ccccc3)c2ncn1CCCn1ccnc1	SMARCA2 activ 15 (no result: TAG inh) | SMARCA2 conf inactive | GAL4-VP16 Luc inactive
CCCc1ccc2oc(C(=O)N3CCCC3)c(C)c2c1	none (no result: TAG inh)
CCOc1ccc(OCc2cccc(C(=O)N3CCOCC3)c2)cc1	SMARCA2 activ 12 (no result: TAG inh) | SMARCA2 conf inactive | GAL4-VP16 Luc 9.7
COc1ccccc1NC(=O)Nc1ccc(N2CCOCC2)cc1	SMARCA2 activ 8.8 | SMARCA2 conf 8.1 | GAL4-VP16 Luc 5.6
Cc1nn(-c2ccccc2)c2nc(-c3ccccc3)cc(C(=O)N3CCOCC3)c12	none
CCOC(=O)CC1(O)CSc2nc(N)cc(=O)n21 (stereo not given)	none (no result: SR-BI DiI inh, TAG inh, SR-BI DiI-HDL act, Vif inh)
CC(C)Oc1ccccc1/C=N/NC(=O)c1ccc(F)cc1	none (no result: TAG inh)
O=C(c1ccco1)N1CCc2ccccc21	SMARCA2 activ 8.5 | SMARCA2 conf inactive | GAL4-VP16 Luc inactive
C(=N\Nc1nc2ccccc2[nH]1)/c1ccccc1	none
CCCN(CC(=O)Nc1ccccc1OC)C(=O)c1nc2nc(C)ccn2n1	none
